Runt-CBFb FRET: Runt domain-CBFb interaction inhibition; Q01196+Q13951; Cerulean-Runt/Venus-CBFb FRET ratio 530/480, 1 h; inhibition, % at 20 µM; 220,000 tested, 0.46% active; AID 1496;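 active = inhibition over about 50% at 20 µM in the single-dose screen, limit read from the data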
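Reagent – Venus-CBFb binding partner, 100 nM · Assay system – Cerulean-tagged RUNX1 Runt domain (FRET donor) fusion protein · Input – 100 nM per protein · Incubation – two 1 h room-temperature incubations shielded from light · Measured by – FRET fluorescence · Medium – Tris buffer pH 7.5 with salts and BSA · Benchmarks – unlabeled CBFb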
Hck-Nef inh: inhibitors of human Hck kinase activated by Nef | Recombinant Hck-YEEI plus Nef, Z-Lyte FRET kinase assay | inhibition, % at 20 µM | 220,000 tested, 0.68% active | AID 463187;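 active = Hck-Nef kinase inhibition above about 50%, limit read from the data; inactive = inhibition below that limit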
RanGTP-Imp inh: inhibitors of RanGTP-importin-beta interaction, primary screen, biochemical, FRET, CFP-Ran, YFP-importin-beta, homogeneous; cell-free CFP-Ran/YFP-importin-beta FRET ratio; inhibition, % (test concentration not listed); 300,000 tested, 1.1% active;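 active = more than half of the replicate wells show a fall in the fluorescence ratio signal beyond about 16%, limit read from the data, passing the limit was not always enough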
14-3-3 Bad inh: disrupts binding of bovine 14-3-3 zeta to phospho-Bad peptide; P63103; TR-FRET 14-3-3zeta/Dy647-pBad peptide displacement, 1 h; inhibition, % at 21.7 µM; 220,000 tested, 0.71% active; AID 781;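 active = inhibition above about 70%, limit read from the data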
Target sequence (P63103 whole entry, looked up): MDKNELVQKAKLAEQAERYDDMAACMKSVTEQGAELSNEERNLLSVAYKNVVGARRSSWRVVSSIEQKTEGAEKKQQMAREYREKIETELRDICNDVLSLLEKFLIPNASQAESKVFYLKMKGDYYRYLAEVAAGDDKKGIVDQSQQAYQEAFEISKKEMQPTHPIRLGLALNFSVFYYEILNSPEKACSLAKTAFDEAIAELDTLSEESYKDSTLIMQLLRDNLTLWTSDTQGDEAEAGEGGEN
Tb hexokinase: blocks Trypanosoma brucei hexokinase 1 activity; 220,000 tested, 0.11% active; recombinant TbHK1, G6PDH-coupled NADH A340; inhibition, % at 10 µM;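 active = inhibition of 50% or more in the single-dose primary screen; inactive = inhibition below 50%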
Runt-SMMHC FRET: Runt domain-CBFb-SMMHC interaction inhibition; 220,000 tested, 0.74% active; Q01196+Q13951; Cerulean-Runt/Venus-CBFb-SMMHC FRET ratio 530/480, 1 h; inhibition, % at 20 µM;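 active = mean inhibition across duplicate retests at 20 µM reaching about 50%, limit read from the data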;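 note: inhibitors lower the FRET ratio by blocking Runt binding to CBFb-SMMHC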
YIC counter: counter-screen YIC FRET for RanGTP-importin-beta inhibitors | IC50, µM | 1,000 tested, 40% active | Purified YIC probe, intramolecular FRET ratio YFP/CFP | shares compounds with RanGTP-Imp inh;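 active = fitted half-maximal inhibitory concentration no more than tenfold above the top dose tested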
A number is an active result; . = inactive; ? = inconclusive; / = not tested or not shown. Sampled rows, rich in hits. Any-hit rate of the full collection: about 2.2%.

SMILES	Runt-CBFb FRET	Hck-Nef inh	RanGTP-Imp inh	14-3-3 Bad inh	Tb hexokinase	Runt-SMMHC FRET	YIC counter
CCn1cnc2cc(NCc3ccc(C)cc3)ccc21	.	.	.	.	.	.	/
Cc1nc(Cl)sc1C(=O)Nc1cc(F)cc(F)c1	/	/	.	/	/	/	/
O=C(c1cc2c(=O)n3ccccc3nc2s1)N1CCN(c2cccc(Cl)c2)CC1	/	/	29	/	/	/	.
Cc1cc(C)c(S(=O)(=O)N(C)CC(N)=O)c(C)c1	.	.	17	.	.	.	.
CCn1cc(Cl)c(C(=O)NNC(=O)CCn2ccc([N+](=O)[O-])n2)n1	/	/	.	/	/	/	/
CO/N=C\c1cc(C(=O)c2ccc(Cl)cc2Cl)cn1C	.	.	32	.	.	.	.
C=CCN1C(=O)c2ccc(C(=O)N(C)CC(=O)Nc3ccc(Br)cc3C)cc2C1=O	/	/	.	/	/	/	/
Cc1ccc(CN(C(=O)COc2ccc(C)c(C)c2)C2CCS(=O)(=O)C2)o1 (stereo not given)	/	/	.	/	/	/	/
O=C(Nc1ccccc1)c1nccn1Cc1ccc(F)cc1	.	.	.	.	.	.	/
CSc1ccc(S(=O)(=O)NCCCOC(C)C)cc1	.	.	.	.	.	.	/
Cc1cc(=O)oc2cc(OCC(=O)N3CC[C@@]4(O)CCCC[C@H]4C3)c(Cl)cc12	/	/	.	/	/	/	/
COc1ccc(C(=O)OCCOc2cccc(Cl)c2)cc1S(=O)(=O)N1CCOCC1	/	/	.	/	/	/	/
COC(=O)CCC(=O)OC1(C)C(=O)C=C2C=C(C3CC3)N(Cc3ccc(OC)cc3)C=C2C1=O (stereo not given)	.	.	20	.	.	.	20
c1ccc(-c2ccc3c(c2)c2c4n3CCN=C4CCC2)cc1	.	.	.	.	.	.	/
CCOC(=O)C1=C(C)NC2=C(C(=O)C(C(=O)OCC)C(c3ccc(OC)cc3)C2)C1c1ccccn1 (stereo not given)	.	.	18	.	.	75	28
Cc1cc(C)c(S(=O)(=O)Nc2ccc(N(C)C)cc2)c(C)c1-n1cnnn1	/	/	.	/	/	/	/
Cc1ccc(-c2c(C#N)c(N)nc3c2CCCC3)s1	.	.	22	/	.	.	27
COc1cccc(OC)c1C(=O)NC(=S)Nc1ccc2c(c1)OCCO2	.	.	.	.	.	.	/
COc1cc2c(cc1OC)CN(Cc1cc(OC)c(O)c(OC)c1)CC2	.	.	.	.	.	.	/
Cc1cccn2c(=O)c(/C=C(\C#N)C(=O)NC3CCS(=O)(=O)C3)c(Oc3ccc(F)cc3)nc12 (stereo not given)	/	/	37	/	/	/	18
O=C1/C(=C/c2cccs2)Sc2ccccc21	.	.	19	.	.	.	?
Cc1c(CC(=O)O)c(=O)oc2c(C)c3occ(-c4ccc(F)cc4)c3cc12	/	/	24	/	/	/	.
NS(=O)(=O)c1ccc(NC(=O)c2cc(-c3cc(Cl)ccc3O)n[nH]2)cc1	/	/	.	/	/	/	/
Cc1c(N=Cc2c(O)n(Cc3ccco3)c(=O)c3ccccc23)c(=O)n(-c2ccccc2)n1C	.	.	21.9	.	.	.	22.7
COc1ccc(-c2csc3ncnc(N4CCN(c5ccc(OC)cc5)CC4)c23)cc1	/	/	22	/	/	/	.
SMILES	Runt-CBFb FRET	Hck-Nef inh	RanGTP-Imp inh	14-3-3 Bad inh	Tb hexokinase	Runt-SMMHC FRET	YIC counter
O=C(NC1CCCCC1)C(c1ccccc1)N(Cc1cccnc1)C(=O)c1csnn1 (stereo not given)	/	/	.	/	/	/	/
COc1ccc(N=Cc2cc(Cc3ccccc3Cl)cc([N+](=O)[O-])c2O)cc1OC	.	.	16	.	.	.	.
CCCSc1nnc(-c2c[nH]c3ccccc23)n1CC	.	.	17	.	.	.	.
CCCCCCCCCCCCS(=O)(=O)CCC(=O)O	.	.	.	.	.	.	/
O=[N+]([O-])c1cc(CN2CCCC2)ccc1Sc1ccc(Cl)cc1	.	.	19	.	.	.	.
CCS(=O)(=O)c1nc(S(=O)(=O)c2ccc(C)cc2)c(NCc2ccccn2)s1	.	.	16	.	.	.	.
O=C(C1CCCCC1)N1CCc2ccccc21	.	.	.	.	.	.	/

High-throughput results as filed in PubChem.
